Series [1] can be described thus: Half-life at pH 7.4. It is filed as ADME. The note with it: buffer. In a few lines:
(§1)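 Stability at ambient temperature (20 °C) in acetonitrile/phosphate buffer (1:3) adjusted to the stated pH. Initial compound concentration is 1 × 10⁻³ to 3 × 10⁻⁴ M. Loss is followed by reverse-phase C18 HPLC with UV detection at 280 nm. t1/2 comes from linear regression of ln(concentration) vs time (h).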

Series [2] can be described thus: Half-life at pH 1.0. It is filed as ADME. The note with it: buffer. In a few lines: as §1
Series [3] can be described thus: Partition coefficient at 37 degrees Celsius at pH 7.4. Conditions: octanol/water. It is filed as physicochemical.
Series [4] can be described thus: Dissociation constant at 37 degrees Centigrade. It is filed as physicochemical.
Series [5] concerns Canis familiaris. Nature of the series: Percent inhibition of histamine-stimulated gastric acid secretion in Heidenhain pouch dog after intraduodenal administration of compound (1 umol/kg). It is filed as functional, Canis lupus familiaris, Stomach. The procedure, abridged: (§2)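 Heidenhain pouch dog with i.v. histamine at 0.5 μmol/(kg·h). Juice is collected every 15 min and acid output is found by titration to pH 7.4. Compound is given intraduodenally via a chronic duodenal cannula at submaximal plateau. Value is peak inhibition or mean plateau inhibition over 1 to 2½ h, mean of n = 4 dogs ± SEM.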

The subject of series [6] is Canis familiaris. Nature of the series: Inhibition of histamine-stimulated gastric acid secretion in conscious Heidenhain pouch dog after intravenous administration. It is filed as functional. Conditions: Canis lupus familiaris, Stomach. In a few lines: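 Conscious dog with a Heidenhain pouch made 1-3 years earlier. Acid secretion is stimulated by i.v. histamine at 0.5 μmol/(kg·h). Juice is collected by gravity every 15 min and titrated to pH 7.4 with 0.1 N NaOH. Inhibitor is given i.v. at submaximal plateau. % inhibition compares the peak-inhibition sample with the pre-dose sample. ED50 uses three doses × three dogs, with 95% confidence limits (n = 9).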

Series [7] can be described thus: Dissociation constant at 37 degree Centigrade. It is filed as physicochemical.
The subject of series [8] is Rattus norvegicus. The experiment in a line: Inhibition of histamine-stimulated gastric acid secretion in lumen perfused anesthetized rat after intraduodenal administration. Conditions: Stomach. It is filed as functional. The procedure, abridged: (§3)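 Anaesthetized rat with stomach lumen perfusion. Effluent H⁺ activity is monitored continuously with a microflow glass electrode. Secretion is driven by i.v. histamine infusion at 0.25 μmol/(kg·min). Inhibitor is given i.v. or i.d. once a submaximal plateau is reached. % inhibition compares peak inhibition with the pre-dose plateau. ED50 uses three dose levels, three animals per dose.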

The test system of series [9] is Rattus norvegicus. The experiment in a line: Inhibition of histamine-stimulated gastric acid secretion in lumen perfused anesthetized rat after intravenous administration. It is filed as functional. The note with it: Stomach. In a few lines:
as §3

A short description of series [10]: Partition coefficient at 37 degree Celsius at pH 7.4. It is filed as physicochemical. The note with it: octanol/water.
Series [11] relates to Canis familiaris. The experiment in a line: Percent inhibition of histamine-stimulated gastric acid secretion in Heidenhain pouch dog after intraduodenal administration of compound (2 umol/kg). It is filed as functional, Canis lupus familiaris, Stomach. In a few lines: as §2
A short description of series [12]: Solubility in water at pH 10.
For series [13], the system named is Rattus norvegicus. Nature of the series: Inhibition of histamine-stimulated gastric acid secretion in lumen perfused anesthetized rat after intravenous administration of 1 umol/kg. It is filed as functional. Conditions: Stomach. The procedure, abridged: as §3
Series [14] deals with Rattus norvegicus. Nature of the series: Inhibition of histamine-stimulated gastric acid secretion in lumen perfused anesthetized rat after intravenous administration; Poor solubility. It is filed as functional, organism-based. The note with it: Stomach. The procedure, abridged:
as §3

Series [15] has as its system Rattus norvegicus. The experiment in a line: Inhibition of histamine-stimulated gastric acid secretion in lumen perfused anesthetized rat after intravenous administration of 1 umol/kg. It is filed as functional. The note with it: Stomach. In a few lines: as §3

Values after ≈ are worked out from the molar mass of the structure shown. Where only a bound is given, the exact number is not on record here.

Broadly, the half-life is how long it takes for the measured level to halve. The low end stands for fast loss, the high end for slow loss. By logD is commonly meant lipophilicity at a set pH, counting ionised and neutral species. A higher logD goes with higher lipophilicity. What is called pKa is the pH at which an ionisable group is half protonated. Low values mean a group that gives up its proton readily, high ones a group that holds its proton tightly. Usually Inhibition stands for the relative decrease from the control value, in per cent. Lower therefore signals a weak effect. The ED50 is the dose that gives a 50% effect, or the effect in half of the subjects. One may read the solubility as the concentration that dissolves in the medium under given conditions. Higher therefore signals much dissolved substance. In general, inhibition in vivo refers to the percentage by which the read-out fell short of the control. Low readings indicate a weak effect, high ones a strong effect.

Regarding `COc1ccc2[nH]c([S+]([O-])Cc3ncc(C)c(OC)c3C)nc2c1` (stereo not given) [OMEPRAZOLE], the half-life in series [1] is 456 h; in series [2], 2 min. Besides, in series [3], the logD is 2.18. In series [4], the pKa was determined as 6.29. The compound further returned an Inhibition with Canis familiaris [5] of 53%. The ED50 in the series with Canis familiaris [6] was found to be 0.2 µmol/kg.

Regarding `COc1ccc2[nH]c([S+]([O-])Cc3nccc(N4CCOCC4)c3F)nc2c1` (stereo not given), the half-life in series [1] is 144 h. In addition, the pKa in series [7] stood at 5.89. For the same compound, the 50% effect level in the series on Rattus norvegicus [8] (ED50) was put at a dose of 3.2 µmol/kg.

In [1], `COc1ccc2[nH]c([S+]([O-])Cc3ncc(C)c(N4CCCC4)c3Cl)nc2c1` (stereo not given) had a half-life of 60 h. The ED50 in the series on Canis familiaris [6] was determined as 0.57 µmol/kg.

Compound `COc1ccc2[nH]c([S+]([O-])Cc3nccc(N4CCCCC4)c3Br)nc2c1` (stereo not given) gave a half-life in [1] of 300 h. The compound also returned an ED50 in the series on Rattus norvegicus [9] of 0.85 µmol/kg.

Consider `COc1ccc2[nH]c([S+]([O-])Cc3nccc(N4CCCCC4)c3Cl)nc2c1` (stereo not given), for which, in series [1], the half-life is 175 h. This compound also yielded a pKa in series [7] of 5.95. The ED50 was found to be 1.16 µmol/kg in the series on Canis familiaris [6] and 7.72 µmol/kg in the series with Rattus norvegicus [8].

As to `COc1ccc2[nH]c([S+]([O-])Cc3nccc(N4CCOCC4)c3Cl)nc2c1` (stereo not given), the half-life in series [1] is 1300 h; in series [2], 1 min. This compound registered a pKa in series [7] of 5.28. Moreover, the logD in series [10] came to 1.81. In addition, in the series with Canis familiaris [11], the Inhibition was found to be 48%. The ED50 came to 1.01 µmol/kg in the series on Canis familiaris [6] and 1.14 µmol/kg in the series on Rattus norvegicus [8]. In series [12], this compound registered a solubility of 15 mg/mL (≈ 36.9 mM).

In the case of `COc1ccc2[nH]c([S+]([O-])Cc3cc(N(C)C)c(Cl)cn3)nc2c1` (stereo not given), the half-life in series [1] is 96 h. In addition, the ED50 with Canis familiaris [6] is 0.77 µmol/kg; with Rattus norvegicus [9], 1.32 µmol/kg.

As to `COc1ccc2[nH]c([S+]([O-])Cc3cc(N(C)C)c(Br)cn3)nc2c1` (stereo not given), in series [1], the half-life is 101 h. In series [7], this compound showed a pKa of 5.8. Further, the ED50 in the series on Rattus norvegicus [8] was 1.75 µmol/kg; in the series on Rattus norvegicus [9] it was 0.26 µmol/kg.

`COc1ccc2[nH]c([S+]([O-])Cc3ncc(C)c(N(C)C)c3Cl)nc2c1` (stereo not given): the half-life is 432 h in series [1] and 1 min in series [2]. The pKa in series [7] came out at 5.92. The Inhibition in the series on Canis familiaris [5] was 67%. Besides, the ED50 in the series with Rattus norvegicus [8] was found to be 1.48 µmol/kg; with Rattus norvegicus [9], 0.34 µmol/kg.

In the case of `COc1ccc2[nH]c([S+]([O-])Cc3cc(N4CCCCC4)c(Br)cn3)nc2c1` (stereo not given), the half-life in series [1] was 864 h. The compound further had a pKa in series [7] of 5.4. Further, the ED50 in the series with Canis familiaris [6] was 2.94 µmol/kg; in the series on Rattus norvegicus [8] it was 1.05 µmol/kg.

The compound `COc1ccc2[nH]c([S+]([O-])Cc3ncc(C)c(N4CCCCC4)c3Cl)nc2c1` (stereo not given) had a half-life in series [1] of 444 h. In the series with Rattus norvegicus [8], this compound returned an ED50 of 2.51 µmol/kg.

As for `COc1ccc2[nH]c([S+]([O-])Cc3cc(N(C)C)c(F)cn3)nc2c1` (stereo not given), the half-life in [1] is 26 h. In series [7], this compound returned a pKa of 6.96. The compound further gave an inhibition in vivo at 1 µmol/kg in the series on Rattus norvegicus [13] of 37%.

For `COc1ccc2[nH]c([S+]([O-])Cc3ncc(C)c(N4CCOCC4)c3Cl)nc2c1` (stereo not given), the half-life in [1] was greater than 3000 h. The pKa in [7] is 5.32.

Turning to `COc1ccc2[nH]c([S+]([O-])Cc3nccc(N4CCCC4)c3Cl)nc2c1` (stereo not given), the half-life in series [1] is 36 h. The pKa in [7] stood at 7.58. Moreover, the ED50 result in the series with Rattus norvegicus [14] is given as “Poor solubility”.

Regarding `COc1ccc2[nH]c([S+]([O-])Cc3cc(N4CCOCC4)c(F)cn3)nc2c1` (stereo not given), the half-life in series [1] was 418 h. This compound also showed a pKa in [7] of 5.72. Further, the ED50 in the series on Canis familiaris [6] is 5.07 µmol/kg; in the series on Rattus norvegicus [8], 0.65 µmol/kg.

As for `COc1ccc2[nH]c([S+]([O-])Cc3nccc(N(C)C)c3Cl)nc2c1` (stereo not given), the half-life in series [1] was 17 h. For the same compound, the results for the ED50 in the series with Canis familiaris [6], in the series on Rattus norvegicus [8] and in the series on Rattus norvegicus [9] were 0.26 µmol/kg, 0.38 µmol/kg and 0.44 µmol/kg, respectively.

Take `COc1ccc2[nH]c([S+]([O-])Cc3cc(N4CCCC4)c(Br)cn3)nc2c1` (stereo not given): the half-life in series [1] is 49 h. In addition, in [7], the pKa is 6.92.

In turn, `COc1ccc2[nH]c([S+]([O-])Cc3nccc(N(C)C)c3F)nc2c1` (stereo not given) showed a half-life in series [1] of 11 h. The pKa in series [7] came to 7.12.

Turning to `COc1ccc2[nH]c([S+]([O-])Cc3cc(N4CCOCC4)c(Br)cn3)nc2c1` (stereo not given), the inhibition in vivo at 1 µmol/kg in the series on Rattus norvegicus [15] was 14%.

These data come from ChEMBL document CHEMBL1124570, “2-[[(4-Amino-2-pyridyl)methyl]sulfinyl]benzimidazole H+/K+-ATPase inhibitors. The relationship between pyridine basicity, stability, and activity” (J Med Chem, 1989).
